Assay results collected from several papers.
Each line is one published result; the experiments were not run side by side.
Target: SNF-related serine/threonine-protein kinase (SNRK, Homo sapiens, UniProt Q9NRH2)
Sequence (Q9NRH2 1-765, as in one of the studies): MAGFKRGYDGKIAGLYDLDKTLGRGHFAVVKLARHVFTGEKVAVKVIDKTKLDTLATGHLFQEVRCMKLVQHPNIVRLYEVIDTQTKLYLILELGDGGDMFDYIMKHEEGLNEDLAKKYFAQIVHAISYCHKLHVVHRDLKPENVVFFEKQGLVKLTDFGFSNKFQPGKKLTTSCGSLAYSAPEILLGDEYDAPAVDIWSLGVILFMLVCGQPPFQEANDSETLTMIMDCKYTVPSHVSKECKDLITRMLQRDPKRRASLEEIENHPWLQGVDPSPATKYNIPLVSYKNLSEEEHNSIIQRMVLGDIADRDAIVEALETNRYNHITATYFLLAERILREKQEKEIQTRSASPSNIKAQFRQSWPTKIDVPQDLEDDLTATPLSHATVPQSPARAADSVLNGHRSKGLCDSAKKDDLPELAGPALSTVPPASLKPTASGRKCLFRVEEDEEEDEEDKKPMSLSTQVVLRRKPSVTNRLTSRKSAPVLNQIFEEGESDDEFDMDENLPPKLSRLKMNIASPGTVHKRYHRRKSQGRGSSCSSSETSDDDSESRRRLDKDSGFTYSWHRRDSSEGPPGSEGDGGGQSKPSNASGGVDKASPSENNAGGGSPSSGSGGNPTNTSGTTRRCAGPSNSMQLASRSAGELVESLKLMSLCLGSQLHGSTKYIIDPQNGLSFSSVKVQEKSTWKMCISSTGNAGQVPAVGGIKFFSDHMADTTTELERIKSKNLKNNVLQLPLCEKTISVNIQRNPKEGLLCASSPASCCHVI

Structure (SMILES) | effect on | mode | technique | tested at | measurement | value
C[C@@H]1CN(c2cc(-c3nn(C)c4ccc(OC5(C)CC5)cc34)ncn2)C[C@H](C)O1 | cell-free assay | – | competition with immobilised ligand | 1 µM | remaining binding | 92%
Cc1sc(C(=O)NC2COC2)cc1-n1cc(NC(=O)Nc2c(F)cccc2Cl)cn1 | enzyme activity | inhibitor | – | 10 µM | remaining activity | 102%
Cc1ccc(NC(=O)c2ccc(C)c(C(F)(F)F)c2)cc1C#Cc1nn(C2CCC(O)CC2)c2ncnc(N)c12 (stereo not drawn) | cell-free assay | – | – | 10 µM | remaining signal | 92%
c1ccc(CNc2nc(N3CCOc4ccccc43)nc3c2CCCC3)cc1 | target engagement in cells | inhibitor | chemoproteomics | 20 mM | inhibition | 0.3%
COc1cc(Cl)c(C(=O)N[C@@H](CN[C@H]2CC[C@@H](N)CC2)Cc2ccc(C#N)cc2)cc1-c1ccc(CN[C@H](C)c2ccc(C)cc2)o1 | enzyme activity | inhibitor | – | 1 µM | remaining activity | 104%
Nc1ncnc2occ(-c3ccc(NC(=O)Nc4cc(C(F)(F)F)ccc4F)cc3)c12 | cell-free assay | inhibitor | – | 20 µM | remaining signal | 64%
CNC(=O)Nc1ccc2c(c1)CC[C@@]21OC(=O)N(CC(=O)N(Cc2ccc(F)cc2)[C@@H](C)C(F)(F)F)C1=O | cell-free assay | – | competition with immobilised ligand | 1 µM | remaining binding | 96%
CN1CC(Oc2cnc(C#N)cc2-c2ccn3nc(NC(=O)C4CC4)cc3c2)C1 | enzyme activity | inhibitor | – | 1 µM | inhibition | -12%
Cc1cnc(NC2CCOCC2)nc1-n1cnc(C(=O)NC(CN)c2cc(F)cc(Cl)c2)c1 (stereo not drawn) | enzyme activity | inhibitor | radiometric | 1 µM | remaining activity | 100%
Cc1cc(NC(=O)c2cccc3cc(-c4cccc5[nH]nc(N)c45)ccc23)ccc1F | enzyme activity | inhibitor | – | 0.1 µM | activity vs control | 109%
O=C(Nc1cnn(-c2csc(C(=O)NC3COC3)c2)c1)Nc1ccccc1Cl | enzyme activity | inhibitor | – | 5 µM | remaining activity | 96.8%
COc1cccc2c(NCc3ccccc3)nc(-n3c(N)nc4ccccc43)nc12 | target engagement in cells | inhibitor | chemoproteomics | 20 mM | inhibition | 1.2%
